Data set [1] deals with T1, Prostaglandin E synthase (Homo sapiens) (UniProt O14684).
T1 sequence (whole entry): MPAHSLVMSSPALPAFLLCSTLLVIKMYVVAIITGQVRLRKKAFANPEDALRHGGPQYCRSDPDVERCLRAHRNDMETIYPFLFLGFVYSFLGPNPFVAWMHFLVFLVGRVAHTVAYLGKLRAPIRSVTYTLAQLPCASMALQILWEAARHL
The data set can be described thus: Inhibition of human mPGES1 expressed in 293 cell microsomes at 10 uM preincubated for 15 mins followed by PGH2 substrate addition measured after 3 secs by enzyme immunoassay relative to control. Put shortly: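 Single-point screen at 10 μM against human mPGES-1, reported as % inhibition. Only compounds reaching the ≥70% cutoff went on to IC50 determination. Data are means ± SD from triplicate determinations.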

The next data set relates to COX1/COX2. The data set can be described thus: Inhibition of ovine COX1/human COX2 assessed as reduction in PGF2alpha production at 100 uM preincubated for 10 mins followed by arachidonic acid substrate addition measured after 2 mins by colorimetric assay relative to control. As to conditions: sheep (COX1) / human (COX2), ovine COX1/human COX2 enzyme, probe arachidonic acid.

The target of a further data set is T2, Prostaglandin E synthase (Homo sapiens, UniProt O14684).
T2 sequence (O14684 whole entry): T1 sequence (whole entry)
The data set can be described thus: Inhibition of human mPGES1 expressed in 293 cell microsomes preincubated for 15 mins followed by PGH2 substrate addition measured after 3 secs by enzyme immunoassay. In outline: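 Compounds were first screened against human mPGES-1 at 10 μM, and IC50 values were determined only for those giving ≥70% inhibition. Protein preparation and assay followed earlier reports. Values are means ± SD of single determinations run in triplicate.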

Usually inhibition stands for the percentage by which the read-out fell short of the control. By IC50 is commonly meant the point on the concentration scale where inhibition reaches its midpoint. A higher IC50 goes with a need for much substance.

For the compound `CCOc1ccc(-c2nn(-c3ccc(Cl)cc3)cc2C=C(C#N)C#N)cc1`, the inhibition in data set [1] stood at 51%.
For `CCCCOc1ccc(-c2nn(-c3ccccc3)cc2C=C2C(=O)NC(=S)NC2=O)cc1`, the inhibition at 2 min, 100 µM in the data set with COX1/COX2 was determined as 16%. In data set [1], the inhibition is more than 70%.
On to `CCCCCCCCCCOc1ccc(-c2nn(-c3ccc(Cl)cc3)cc2C=C2C(=O)NC(=S)NC2=O)cc1`, for which the inhibition at 2 min, 100 µM with COX1/COX2 is 11%. The same compound displayed an inhibition in data set [1] of more than 70%.
With `CCOc1ccc(-c2nn(-c3ccc(Cl)cc3)cc2/C=C(\C#N)C(N)=O)cc1`, in data set [1], the inhibition was found to be 32%.
`CCOc1ccc(-c2nn(-c3ccc(Cl)cc3)cc2/C=C(\C#N)C(=O)O)cc1` showed a half-maximal inhibitory concentration (IC50) on Prostaglandin E synthase of 283 nM. The inhibition in data set [1] is more than 70%.
As to `CCCCCCOc1ccc(-c2nn(-c3ccc(Cl)cc3)cc2C=C2C(=O)NC(=S)NC2=O)cc1`, the inhibition at 2 min, 100 µM with COX1/COX2 stood at 0.7%. The inhibition in data set [1] was more than 70%.
`CCOc1ccc(-c2nn(-c3ccc(Cl)cc3)cc2C=C2C(=O)NC(=O)NC2=O)cc1` came in with an inhibition in data set [1] of more than 70%.
Still for that read-out and setting: next, `CCCCCCCCCCOc1ccc(-c2nn(-c3ccc(Cl)cc3)cc2C=C2C(=O)NC(=O)NC2=O)cc1`: more than 70%.
Compound `CCCCCCOc1ccc(-c2nn(-c3ccc(Cl)cc3)cc2/C=C2/SC(=O)N(CC(=O)O)C2=O)cc1` registered an IC50 against Prostaglandin E synthase of 36 nM. Moreover, the inhibition at 2 min, 100 µM in the data set on COX1/COX2 was found to be 1.2%. The inhibition in data set [1] is more than 70%.
`CCCCCCOc1ccc(-c2nn(-c3ccc(Cl)cc3)cc2C=C(C#N)C#N)cc1` yielded an inhibition in data set [1] of 64%.
Take `CCCCCCOc1ccc(-c2nn(-c3ccc(Cl)cc3)cc2/C=C(\C#N)C(=O)O)cc1`: half-maximal inhibition at Prostaglandin E synthase (IC50) was put at 83 nM. In addition, in the data set with COX1/COX2, the inhibition at 2 min, 100 µM stood at 19%. This compound also yielded an inhibition in data set [1] of more than 70%.
As for `CCCCCCCCOc1ccc(-c2nn(-c3ccc(Cl)cc3)cc2C=C2C(=O)NC(=S)NC2=O)cc1`, the inhibition at 2 min, 100 µM in the data set with COX1/COX2 is 0%. This compound returned an inhibition in data set [1] of more than 70%.
The matching figures for `CCCCOc1ccc(-c2nn(-c3ccc(Cl)cc3)cc2C=C2C(=O)NC(=S)NC2=O)cc1`: 4.4% and more than 70%.
The compound `CCCCOc1ccc(-c2nn(-c3ccc(Cl)cc3)cc2C=C2C(=O)NC(=O)NC2=O)cc1` displayed an inhibition in data set [1] of more than 70%.
On the same count and under the same terms, in the case of `CCCCCCOc1ccc(-c2nn(-c3ccc(Cl)cc3)cc2C=C2C(=O)NC(=O)NC2=O)cc1` it was more than 70%.
Turning to `CCCCCCOc1ccc(-c2nn(-c3ccc(Cl)cc3)cc2/C=C(\C#N)C(N)=O)cc1`, in data set [1], the inhibition came to 14%.
The compound `CCOc1ccc(-c2nn(-c3ccc(Cl)cc3)cc2/C=C2/SC(=S)NC2=O)cc1` had an IC50 against Prostaglandin E synthase of 1040 nM. This compound returned an inhibition in data set [1] of more than 70%.
The matching figures for `CCCCCCOc1ccc(-c2nn(-c3ccc(Cl)cc3)cc2/C=C2/SC(=S)NC2=O)cc1`: 1730 nM and more than 70%.
The like results for `O=C1NC(=O)C(=Cc2cn(-c3ccc(Cl)cc3)nc2-c2ccc(OCc3ccccc3)cc2)C(=O)N1` were, in that order, 598 nM and more than 70%.
For the compound `CCCCCCCCOc1ccc(-c2nn(-c3ccc(Cl)cc3)cc2C=C2C(=O)NC(=O)NC2=O)cc1`, the inhibition in data set [1] was more than 70%.
In the case of `CCCCCCOc1ccc(-c2nn(-c3ccc(Cl)cc3)cc2/C=C2/SC(=O)NC2=O)cc1`, it took 1390 nM to reach half-maximal inhibition against Prostaglandin E synthase (IC50). In data set [1], this compound yielded an inhibition of more than 70%.
Regarding `O=C1NC(=S)NC(=O)C1=Cc1cn(-c2ccc(Cl)cc2)nc1-c1ccccc1`, at Prostaglandin E synthase, the concentration for half-maximal inhibition (IC50) was 561 nM. Further, the inhibition in data set [1] is more than 70%.
As to `CCOc1ccc(-c2nn(-c3ccc(Cl)cc3)cc2C=C2C(=O)NC(=S)NC2=O)cc1`, the inhibition at 2 min, 100 µM with COX1/COX2 turned out to be 1%. In data set [1], this compound showed an inhibition of more than 70%.
On to `CCCCOc1ccc(-c2nn(-c3ccccc3)cc2C=C2C(=O)NC(=O)NC2=O)cc1`, for which the inhibition in data set [1] is more than 70%.
For the compound `CCOc1ccc(-c2nn(-c3ccc(Cl)cc3)cc2/C=C2/SC(=O)NC2=O)cc1`, the IC50 against Prostaglandin E synthase is 1590 nM. Further, the inhibition in data set [1] is more than 70%.
The matching figures for `O=C1NC(=S)NC(=O)C1=Cc1cn(-c2ccc(Cl)cc2)nc1-c1ccc(OCc2ccccc2)cc1`: 797 nM and more than 70%.
The like results for `O=C1NC(=O)C(=Cc2cn(-c3ccc(Cl)cc3)nc2-c2ccccc2)C(=O)N1` were, in that order, 337 nM and more than 70%.
Regarding `CCOc1ccc(-c2nn(-c3ccc(Cl)cc3)cc2/C=C2/SC(=O)N(CC(=O)O)C2=O)cc1`, inhibition against Prostaglandin E synthase was half-maximal at 41 nM (IC50). Besides, the inhibition at 2 min, 100 µM with COX1/COX2 amounted to 6.8%. The inhibition in data set [1] is more than 70%.

Values taken from ChEMBL document CHEMBL4184290, “Design, synthesis, and discovery of 5-((1,3-diphenyl-1H-pyrazol-4-yl)methylene)pyrimidine-2,4,6(1H,3H,5H)-triones and related derivatives as novel inhibitors of mPGES-1” (Bioorg Med Chem Lett, 2018).
